# Article PMC6045484 (ACS Omega, 2018)
# Assays:
# MRSA (ATCC33591) = test: in vitro antibacterial activity; assay type: cell-based, methicillin-resistant Staphylococcus aureus; conditions: Staphylococcus aureus, ATCC33591|MRSA, read-out: MIC, MRSA
# Method in brief: (§1)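 Test compound serially diluted in 20% DMSO/saline and plated in duplicate, up to 20 μg/mL. Inoculum in cation-adjusted Mueller–Hinton broth, pH 7.3, set by OD630 to 5 × 10^5 CFU/mL. Incubated 16–20 h at 35 °C; 530 nm read before and after. IC50 is 50% growth inhibition; MIC is no detectable growth. MBC from clear wells subcultured on agar. Ciprofloxacin control.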
# SA (ATCC29213) = test: in vitro antibacterial activity; assay type: cell-based; conditions: Staphylococcus aureus; for IC50: ATCC29213, read-out: IC50 (concentration that affords 50% growth inhibition), SA; for MBC: ATCC29213, read-out: MBC (minimum bactericidal concentration), SA; for MIC: ATCC29213, read-out: MIC, SA
# Method in brief: as §1
# P. falciparum (W2) = test: in vitro antimalarial activity, plasmodial LDH; assay type: cell-based, Plasmodium falciparum; conditions: Plasmodium falciparum, W2, 72 h, read-out: P. falciparum (W2) IC50, CQ-resistant W2 strain, 72 h
# Method in brief: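 P. falciparum-infected erythrocytes (2% parasitemia, 2% hematocrit) in RPMI 1640 with 10% human serum and 60 μg/mL amikacin. Exposed to test compound dilutions for 72 h at 37 °C under 90% N2/5% O2/5% CO2. LDH measured with Malstat reagent (30 min, room temperature), then NBT/PES for 1 h in the dark, stopped with 5% acetic acid, read at 650 nm. IC50 from dose-response curves.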
# [1] = tested on: L. donovani promastigotes; test: in vitro antileishmanial activity, alamarBlue assay; assay type: cell-based, Leishmania donovani; conditions: Leishmania donovani, 48 h; for IC50: read-out: L. donovani IC50, promastigotes, 48 h; for IC90: read-out: L. donovani IC90, promastigotes, 48 h
# C. neoformans ATCC90113 = test: in vitro antifungal activity; assay type: cell-based, Cryptococcus neoformans; conditions: Cryptococcus neoformans; for IC50: ATCC90113, read-out: C. neoformans IC50; for MFC: ATCC90113, read-out: C. neoformans MFC; for MIC: ATCC90113, read-out: C. neoformans MIC
# Method in brief: (§2)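 Modified NCCLS broth method in Sabouraud dextrose. Inoculum set by OD630 to 1.5 × 10^3 CFU/mL. Test compound serially diluted in 20% DMSO/saline, duplicate wells, up to 20 μg/mL. Incubated 70–74 h at 35 °C; 530 nm read before and after. IC50 is 50% growth inhibition; MIC is no detectable growth. MFC from clear wells subcultured on agar. Amphotericin B control.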
# C. albicans ATCC90028 = test: in vitro antifungal activity; assay type: cell-based, Candida albicans; conditions: Candida albicans; for IC50: ATCC90028, read-out: C. albicans IC50; for MFC: ATCC90028, read-out: C. albicans MFC; for MIC: ATCC90028, read-out: C. albicans MIC
# Method in brief: as §2
# [2] = tested on: M. intracellulare (ATCC23068); test: in vitro antibacterial activity, modified alamarBlue procedure; assay type: cell-based, Mycobacterium intracellulare; conditions: Mycobacterium intracellulare; for IC50: ATCC23068, read-out: IC50 (concentration that affords 50% growth inhibition), M. intracellulare; for MBC: ATCC23068, read-out: MBC (minimum bactericidal concentration), M. intracellulare; for MIC: ATCC23068, read-out: MIC, M. intracellulare
# Method in brief: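 Modified alamarBlue microplate method. Test compound serially diluted in 20% DMSO/saline, duplicate wells, up to 20 μg/mL. Inoculum 2.0 × 10^6 CFU/mL in Middlebrook 7H9 with OADC, pH 7.3, containing 5% alamarBlue. Incubated 70–74 h at 37 °C, 10% CO2; fluorescence 544ex/590em read before and after. MIC: no blue-to-pink change. MBC by subculturing blue wells on agar. Ciprofloxacin control.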
# P. falciparum (D6) = test: in vitro antimalarial activity, plasmodial LDH; assay type: cell-based, Plasmodium falciparum; conditions: Plasmodium falciparum, D6, 72 h, read-out: P. falciparum (D6) IC50
# A. fumigatus ATCC 90906 = test: in vitro antifungal activity; assay type: cell-based, Aspergillus fumigatus; conditions: Aspergillus fumigatus; for IC50: ATCC90906, read-out: A. fumigatus IC50; for MFC: ATCC90906, read-out: A. fumigatus MFC; for MIC: ATCC90906, read-out: A. fumigatus MIC
# Method in brief: as §2
# [3] = tested on: SK-MEL, KB, BT-549, SK-OV-3, VERO and LLC-PK1 cells; test: cytotoxicity, neutral red uptake assay; assay type: cell-based, mammalian; conditions: highest test concentration 4760 ng/mL
# Method in brief: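 Cells seeded at 25 000/well and allowed 24 h to reach confluence. Test compound was then added and incubated 48 h. Viable cells were counted by a modified neutral red uptake method. The panel was four human cancer lines and two noncancerous mammalian kidney lines. Doxorubicin served as positive control and DMSO as negative control.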
SMILES,MIC (MRSA (ATCC33591)),IC50 (SA (ATCC29213)),MBC (SA (ATCC29213)),MIC (SA (ATCC29213)),IC50 (P. falciparum (W2)),IC50 [1],IC90 [1],IC50 (C. neoformans ATCC90113),MFC (C. neoformans ATCC90113),MIC (C. neoformans ATCC90113),IC50 (C. albicans ATCC90028),MFC (C. albicans ATCC90028),MIC (C. albicans ATCC90028),IC50 [2],MBC [2],MIC [2],IC50 (P. falciparum (D6)),IC50 (A. fumigatus ATCC 90906),MFC (A. fumigatus ATCC 90906),MIC (A. fumigatus ATCC 90906),further results
"CCCCCCCOc1c(OC)cc(NC(C)CCCN)c2nc(C(C)(C)C)cc(C)c12 (stereo not drawn) [compound 53, N^4-(5-Heptyloxy-2-tert-butyl-6-methoxy-4-methylquinolin-8-yl)pentane-1,4-diamine]",2.5 µg/mL,1.33 µg/mL,5 µg/mL,2.5 µg/mL,1.3 µg/mL,0.84 µg/mL,1.95 µg/mL,0.67 µg/mL,1.25 µg/mL,1.25 µg/mL,5.06 µg/mL,10 µg/mL,10 µg/mL,3.12 µg/mL,5 µg/mL,5 µg/mL,2 µg/mL,19.3 µg/mL,> 20 µg/mL,> 20 µg/mL,"cytotoxicity CTX [3]: NC (NC, not cytotoxic up to 4760 ng/mL (4.76 μg/mL))"
"CCCCCCCCOc1c(OC)cc(NC(C)CCCNC(=O)C2CCCN2)c2nc(C(C)(C)C)ccc12 (stereo not drawn) [compound 123, N-(4-(2-tert-Butyl-6-methoxy-5-(octyloxy)quinolin-8-ylamino)pentyl)pyrrolidine-2-carboxamide]",10 µg/mL,10.4 µg/mL,20 µg/mL,20 µg/mL,> 4.76 µg/mL,12.4 µg/mL,38.4 µg/mL,2.89 µg/mL,5 µg/mL,5 µg/mL,> 20 µg/mL,> 20 µg/mL,> 20 µg/mL,> 20 µg/mL,> 20 µg/mL,> 20 µg/mL,> 4.76 µg/mL,> 20 µg/mL,> 20 µg/mL,> 20 µg/mL,"cytotoxicity CTX [3]: NC (NC, not cytotoxic up to 4760 ng/mL (4.76 μg/mL))"
"CCCCCCCOc1c(OC)cc(NC(C)CCCNC(=O)C(N)CCSC)c2nc(C(C)(C)C)ccc12 (stereo not drawn) [compound 116, 2-Amino-N-(4-(2-tert-butyl-5-(heptyloxy)-6-methoxyquinolin-8-ylamino)pentyl)-4-(methylthio)butanamide]",5 µg/mL,4.07 µg/mL,10 µg/mL,10 µg/mL,3.2 µg/mL,4.1 µg/mL,12 µg/mL,1.29 µg/mL,10 µg/mL,10 µg/mL,> 20 µg/mL,> 20 µg/mL,> 20 µg/mL,> 20 µg/mL,> 20 µg/mL,> 20 µg/mL,4.76 µg/mL,> 20 µg/mL,> 20 µg/mL,> 20 µg/mL,"cytotoxicity CTX [3]: NC (NC, not cytotoxic up to 4760 ng/mL (4.76 μg/mL))"
"CCCCCCCCOc1c(OC)cc(NC(C)CCCN)c2nc(C(C)(C)C)cc(C)c12 (stereo not drawn) [compound 54, N^4-(5-Octyloxy-2-tert-butyl-6-methoxy-4-methylquinolin-8-yl)pentane-1,4-diamine]",> 20 µg/mL,> 20 µg/mL,> 20 µg/mL,> 20 µg/mL,> 4.76 µg/mL,9.74 µg/mL,15.6 µg/mL,9.96 µg/mL,> 20 µg/mL,> 20 µg/mL,> 20 µg/mL,> 20 µg/mL,> 20 µg/mL,18.6 µg/mL,> 20 µg/mL,> 20 µg/mL,> 4.76 µg/mL,> 20 µg/mL,> 20 µg/mL,> 20 µg/mL,"cytotoxicity CTX [3]: NC (NC, not cytotoxic up to 4760 ng/mL (4.76 μg/mL))"
"CCCCCCOc1c(OC)cc(NC(C)CCCNC(=O)C(N)C(C)CC)c2nc(C(C)(C)C)ccc12 (stereo not drawn) [compound 104, 2-Amino-N-(4-(2-tert-butyl-5-(hexyloxy)-6-methoxyquinolin-8-ylamino)pentyl)-3-methylpentanamide]",> 20 µg/mL,13.2 µg/mL,> 20 µg/mL,> 20 µg/mL,4 µg/mL,16 µg/mL,30 µg/mL,> 20 µg/mL,> 20 µg/mL,> 20 µg/mL,> 20 µg/mL,> 20 µg/mL,> 20 µg/mL,> 20 µg/mL,> 20 µg/mL,> 20 µg/mL,4.76 µg/mL,> 20 µg/mL,> 20 µg/mL,> 20 µg/mL,"cytotoxicity CTX [3]: NC (NC, not cytotoxic up to 4760 ng/mL (4.76 μg/mL))"
"CCCCCCCCOc1c(OC)cc(NC(C)CCCNC(=O)C(N)Cc2cc3ccccc3[nH]2)c2nc(C(C)(C)C)ccc12 (stereo not drawn) [compound 122, 2-Amino-N-(4-(2-tert-butyl-6-methoxy-5-(octyloxy)quinolin-8-ylamino)pentyl)-3-(1H-indol-2-yl)propanamide]",20 µg/mL,12 µg/mL,> 20 µg/mL,20 µg/mL,> 4.76 µg/mL,9.32 µg/mL,25.7 µg/mL,6.8 µg/mL,> 20 µg/mL,20 µg/mL,> 20 µg/mL,> 20 µg/mL,> 20 µg/mL,> 20 µg/mL,> 20 µg/mL,> 20 µg/mL,> 4.76 µg/mL,> 20 µg/mL,> 20 µg/mL,> 20 µg/mL,"cytotoxicity CTX [3]: NC (NC, not cytotoxic up to 4760 ng/mL (4.76 μg/mL))"
"CCCCCCOc1c(OC)cc(NC(C)CCCN)c2nc(C(C)(C)C)cc(C)c12 (stereo not drawn) [compound 52, N^4-(5-Hexyloxy-2-tert-butyl-6-methoxy-4-methylquinolin-8-yl)pentane-1,4-diamine]",5 µg/mL,2.83 µg/mL,5 µg/mL,5 µg/mL,> 4.76 µg/mL,1.77 µg/mL,2.55 µg/mL,0.84 µg/mL,2.5 µg/mL,1.25 µg/mL,5.91 µg/mL,10 µg/mL,10 µg/mL,3.43 µg/mL,5 µg/mL,5 µg/mL,> 4.76 µg/mL,19 µg/mL,> 20 µg/mL,> 20 µg/mL,"cytotoxicity CTX [3]: NC (NC, not cytotoxic up to 4760 ng/mL (4.76 μg/mL))"
"CCCCCCCOc1c(OC)cc(NC(C)CCCNC(=O)C(N)Cc2cc3ccccc3[nH]2)c2nc(C(C)(C)C)ccc12 (stereo not drawn) [compound 115, 2-Amino-N-(4-(2-tert-butyl-5-(heptyloxy)-6-methoxyquinolin-8-ylamino)pentyl)-3-(1H-indol-2-yl)propanamide]",5 µg/mL,4.56 µg/mL,10 µg/mL,10 µg/mL,2.8 µg/mL,19 µg/mL,32 µg/mL,1.36 µg/mL,2.5 µg/mL,2.5 µg/mL,> 20 µg/mL,> 20 µg/mL,> 20 µg/mL,8.74 µg/mL,20 µg/mL,10 µg/mL,3.3 µg/mL,> 20 µg/mL,> 20 µg/mL,> 20 µg/mL,"cytotoxicity CTX [3]: NC (NC, not cytotoxic up to 4760 ng/mL (4.76 μg/mL))"
